Measurements published in ChEMBL document CHEMBL1132724 (J Med Chem, 1999).

Assays:
[1] = target: T1, Delta-type opioid receptor (Rattus norvegicus, UniProt P33533); test: Ability to displace [3H]DADLE radioligand from Opioid receptor delta 1
Outline: (§1)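 Rat brain membranes prepared daily, homogenized in ice-cold 10 mM Tris-HCl pH 7.0, centrifuged twice at 30000g. [3H]DADLE 2.0 nM, 2 h at 25 °C in 50 mM Tris-HCl pH 7.4 with 100 mM choline chloride, 3 mM MnCl2, 100 nM DAMGO to block mu sites, protease inhibitors. Nonspecific binding: 20 μM levallorphan. 10 drug concentrations, run twice. Ki from IC50 by Cheng-Prusoff.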

[2] = target: Opioid receptors; mu & delta (Homo sapiens) (UniProt P41143+P35372); test: Selectivity Ratio of Ki of Mu receptor/ Ki of Delta receptor; type: protein assay
Sequence of Opioid receptors; mu & delta (Homo sapiens) (P35372 whole entry, looked up): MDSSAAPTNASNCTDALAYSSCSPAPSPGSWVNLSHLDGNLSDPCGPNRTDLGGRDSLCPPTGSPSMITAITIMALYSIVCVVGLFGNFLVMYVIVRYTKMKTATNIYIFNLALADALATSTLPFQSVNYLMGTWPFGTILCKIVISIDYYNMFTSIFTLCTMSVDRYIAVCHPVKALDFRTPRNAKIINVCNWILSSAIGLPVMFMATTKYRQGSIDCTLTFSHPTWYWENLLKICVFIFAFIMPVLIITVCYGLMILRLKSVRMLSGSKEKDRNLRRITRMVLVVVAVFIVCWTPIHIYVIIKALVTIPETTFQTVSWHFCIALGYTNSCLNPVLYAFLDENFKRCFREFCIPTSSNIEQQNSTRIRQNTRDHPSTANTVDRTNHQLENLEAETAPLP
Sequence of Opioid receptors; mu & delta (Homo sapiens) (P41143 whole entry, looked up): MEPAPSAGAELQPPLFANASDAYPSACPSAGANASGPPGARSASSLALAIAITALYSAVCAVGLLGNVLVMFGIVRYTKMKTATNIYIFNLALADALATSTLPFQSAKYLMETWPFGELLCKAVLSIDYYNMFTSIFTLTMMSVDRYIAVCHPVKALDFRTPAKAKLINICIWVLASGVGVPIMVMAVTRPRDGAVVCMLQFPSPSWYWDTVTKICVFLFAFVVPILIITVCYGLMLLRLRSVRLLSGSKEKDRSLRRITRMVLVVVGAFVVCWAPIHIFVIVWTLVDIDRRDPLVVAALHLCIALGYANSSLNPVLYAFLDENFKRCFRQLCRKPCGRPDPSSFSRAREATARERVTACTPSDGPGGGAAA

[3] = target: T2, Kappa-type opioid receptor (Cavia porcellus, UniProt P41144); test: Ability to displace [3H]U-69593 radioligand from Opioid receptor kappa 1
T2 sequence (P41144 whole entry): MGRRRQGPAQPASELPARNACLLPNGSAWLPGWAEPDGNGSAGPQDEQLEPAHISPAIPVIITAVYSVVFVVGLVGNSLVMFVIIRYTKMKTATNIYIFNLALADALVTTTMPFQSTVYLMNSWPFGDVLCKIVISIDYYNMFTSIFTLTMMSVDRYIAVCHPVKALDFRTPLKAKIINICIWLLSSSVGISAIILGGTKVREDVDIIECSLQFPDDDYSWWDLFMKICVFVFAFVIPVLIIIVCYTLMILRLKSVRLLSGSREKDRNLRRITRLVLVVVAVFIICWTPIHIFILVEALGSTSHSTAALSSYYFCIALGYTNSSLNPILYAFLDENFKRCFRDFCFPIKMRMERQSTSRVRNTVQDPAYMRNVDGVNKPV
Outline: (§2)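 Guinea pig brain membranes prepared daily, homogenized in ice-cold 10 mM Tris-HCl pH 7.0, centrifuged twice at 30000g. [3H]U69,593 2.0 nM, 2 h at 25 °C in 50 mM Tris-HCl pH 7.4 with 1 μg/mL captopril and protease inhibitors. Nonspecific binding: 1 μM U69,593. 10 drug concentrations, run twice. Ki from IC50 by Cheng-Prusoff.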

[4] = target: Opioid receptors; delta & kappa (Homo sapiens) (UniProt P41145+P41143); test: Selectivity Ratio of Ki of Kappa receptor/ Ki of Delta receptor; type: protein assay
Sequence of Opioid receptors; delta & kappa (Homo sapiens) (P41143 whole entry, looked up): as the sequence (P41143 whole entry, looked up) above
Sequence of Opioid receptors; delta & kappa (Homo sapiens) (P41145 whole entry, looked up): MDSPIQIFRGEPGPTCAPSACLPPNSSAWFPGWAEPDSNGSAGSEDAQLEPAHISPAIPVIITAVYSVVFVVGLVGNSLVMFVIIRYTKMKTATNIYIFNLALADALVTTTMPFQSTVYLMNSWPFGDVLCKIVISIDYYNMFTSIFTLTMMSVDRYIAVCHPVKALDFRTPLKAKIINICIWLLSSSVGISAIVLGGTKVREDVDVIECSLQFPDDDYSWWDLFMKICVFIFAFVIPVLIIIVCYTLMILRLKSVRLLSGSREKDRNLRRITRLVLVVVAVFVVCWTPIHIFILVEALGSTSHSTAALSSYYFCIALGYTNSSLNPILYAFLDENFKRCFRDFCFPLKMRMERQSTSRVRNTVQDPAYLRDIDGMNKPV

[5] = target: T3, Mu-type opioid receptor (Rattus norvegicus, UniProt P33535); test: Ability to displace [3H]DAMGO radioligand from Opioid receptor mu 1
T3 sequence (P33535 whole entry): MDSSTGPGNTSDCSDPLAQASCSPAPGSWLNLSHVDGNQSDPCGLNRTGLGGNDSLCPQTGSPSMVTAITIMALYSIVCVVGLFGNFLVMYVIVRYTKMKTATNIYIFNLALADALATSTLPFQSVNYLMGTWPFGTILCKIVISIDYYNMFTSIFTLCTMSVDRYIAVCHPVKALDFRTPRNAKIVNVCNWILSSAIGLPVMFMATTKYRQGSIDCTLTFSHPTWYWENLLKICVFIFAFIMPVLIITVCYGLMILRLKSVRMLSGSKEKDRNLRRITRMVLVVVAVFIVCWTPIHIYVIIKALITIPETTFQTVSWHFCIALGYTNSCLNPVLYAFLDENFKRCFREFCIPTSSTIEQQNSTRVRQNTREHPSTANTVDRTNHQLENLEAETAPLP
Outline: (§3)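 Rat brain membranes prepared daily, homogenized in ice-cold 10 mM Tris-HCl pH 7.0, centrifuged twice at 30000g. [3H]DAMGO 2.0 nM, 2 h at 25 °C in 50 mM Tris-HCl pH 7.4 with protease inhibitors. Nonspecific binding: 20 μM levallorphan. 10 drug concentrations, run twice. IC50 converted to Ki by Cheng-Prusoff.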

[6] = species on record: Mus musculus; test: (§4) Agonistic activity in Mouse Vas Deferens; type: functional, organism-based
Outline: (§5)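 Electrically stimulated (0.1 Hz, 0.4-ms pulses, 2-ms for MVD) guinea pig ileum myenteric plexus strips (male Hartley) or vas deferens (male ICR mice) in 37 °C oxygenated Krebs (Mg-free for MVD). […] Tissues checked against an initial DPDPE or PL-017 curve. Mean of 2-4 tissues.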

[7] = species on record: Cavia porcellus; test: (§6) Agonistic activity in Guinea Pig Ileum; type: functional, organism-based; outline: as §5
[8] = target: Mu-type opioid receptor (Cavia porcellus, UniProt P97266); test: Ability to inhibit GTP-gamma-S binding to Opioid receptor mu 1 of guinea pig caudate.
Sequence of Mu-type opioid receptor (Cavia porcellus, UniProt P97266) (P97266 whole entry): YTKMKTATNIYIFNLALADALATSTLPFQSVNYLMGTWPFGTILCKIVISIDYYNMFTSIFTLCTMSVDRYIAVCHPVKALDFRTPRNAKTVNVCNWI
Outline: (§7)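 Antagonism of agonist-stimulated [35S]GTP-γ-S (0.05-0.1 nM) binding in guinea pig caudate membranes (10 μg). Buffer: 59 mM Tris pH 7.7, 100 mM NaCl, 1 mM EDTA, 1 mM DTT, 100 μM GDP, 0.1% BSA. Agonist 500 nM or 10 μM (DAMGO for mu, U69,593 for kappa), ≥10 antagonist concentrations, 4 h. Filtration and scintillation counting. Nonspecific binding: 10 μM GTP-γ-S. Triplicate, ≥3 experiments. Ki by curve fitting.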

[9] = species on record: Mus musculus; test: as §4; type: functional; outline: as §5
[10] = species on record: Cavia porcellus; test: as §6; type: functional; outline: as §5
[11] = target: T2, Kappa-type opioid receptor; test: Ability to inhibit GTP-gamma-S binding to Opioid receptor kappa 1 of guinea pig caudate.
Outline: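 Guinea pig caudate membranes (10 μg) incubated 4 h with 0.05-0.1 nM [35S]GTP-γ-S in Tris buffer pH 7.7 with NaCl, MgCl2, EDTA, DTT, 100 µM GDP, 0.1% BSA. κ agonist U69,593 (500 nM or 10 μM) antagonised by ≥10 antagonist concentrations.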

[12] = target: T1, Delta-type opioid receptor; test: Binding affinity towards Opioid receptor delta 1 by the displacement of [3H]DADLE radioligand in rat brain membranes; type: cell membranes; outline: as §1
[13] = target: T2, Kappa-type opioid receptor; test: Ability to inhibit GTP-gamma-S binding to Opioid receptor kappa 1 of guinea pig caudate; outline: as §7
[14] = target: T3, Mu-type opioid receptor; test: Binding affinity towards Opioid receptor mu 1 by the displacement of [3H]DAMGO radioligand in rat brain membranes; type: cell membranes; outline: as §3
[15] = target: T2, Kappa-type opioid receptor; test: Binding affinity towards Opioid receptor kappa 1 by the displacement of [3H]U-69593 radioligand in guinea pig brain membranes; type: cell membranes, Membrane; outline: as §2

T1 sequence (P33533 whole entry): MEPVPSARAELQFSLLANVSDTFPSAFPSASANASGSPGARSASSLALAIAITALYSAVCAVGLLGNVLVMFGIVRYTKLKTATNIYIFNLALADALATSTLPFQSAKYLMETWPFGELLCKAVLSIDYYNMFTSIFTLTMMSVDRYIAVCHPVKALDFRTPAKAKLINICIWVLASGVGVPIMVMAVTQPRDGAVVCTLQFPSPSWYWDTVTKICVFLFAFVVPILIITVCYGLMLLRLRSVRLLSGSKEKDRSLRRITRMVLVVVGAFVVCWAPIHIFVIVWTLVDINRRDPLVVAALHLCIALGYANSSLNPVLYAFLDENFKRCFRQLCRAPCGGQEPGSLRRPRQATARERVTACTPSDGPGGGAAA

Structure (SMILES)	Ki [1] [nM]	Selectivity ratio [2]	Ki [3] [nM]	Selectivity ratio [4]	Ki [5] [nM]	other results
COc1ccc2c(c1O)[C@]13CCN(C)[C@H](C2)[C@]1(O)Cc1c([nH]c2ccccc12)C3	218	13	> 6700	31	2850	–
C=CCN1C[C@H](C)N([C@H](c2ccc(C(=O)N(CC)CC)cc2)c2cccc(OC)c2)C[C@H]1C [SNC-80]	–	–	–	–	–	IC50 [6]: 2.73 nM; IC50 [7]: 5460 nM
Oc1ccc2c3c1O[C@H]1c4[nH]c5ccccc5c4C[C@@]4(O)[C@@H](C2)N(CC2CC2)CC[C@]314 [NALTRINDOLE]	[…]	–	–	–	–	Ki [8]: 3.2 nM; Inhibition [9]: <20%; Inhibition [10]: <20%; Ki [11]: 8.85 nM
CCN1CC[C@]23Cc4[nH]c5ccccc5c4C[C@H]2[C@H]1Cc1ccc(OC)c(O)c13	515	3	3640	7	1350	–
COc1ccc2c(c1O)[C@]13CCN(CC4CC4)[C@H](C2)[C@@H]1Cc1c([nH]c2ccccc12)C3	–	–	–	–	–	Ki [8]: > 1250 nM; Ki [12]: 7 nM; Ki [13]: > 1250 nM; Ki [14]: 13300 nM; Ki [15]: 7920 nM; IC50 [6]: 188 nM; IC50 [7]: 532 nM
CCN1CC[C@]23Cc4[nH]c5ccccc5c4C[C@@]2(O)[C@H]1Cc1ccc(OC)c(O)c13	684	–	> 5300	8	797	–
COc1ccc2c(c1O)[C@]13CCN(CC4CC4)[C@H](C2)[C@]1(O)Cc1c([nH]c2ccccc12)C3	21.8	85	3160	145	1850	–
COc1ccc2c(c1O)[C@]13CCN(C)[C@H](C2)[C@@H]1Cc1c([nH]c2ccccc12)C3	94	30	> 6800	72	2820	–
